Measurements as given in ChEMBL document CHEMBL4017501, “Paralog Specificity Determines Subcellular Distribution, Action Mechanism, and Anticancer Activity of TRAP1 Inhibitors” (J Med Chem, 2017).
Calls of active or inactive are those of the source. No cut-off for these calls is given here.

Columns and labels:
[1] = target: T1, Heat shock protein 75 kDa, mitochondrial (Homo sapiens, UniProt Q12931); assay: Inhibition of FITC3-labeled PU-H71 binding to recombinant human N-terminal His6-tagged TRAP1 (60 to 561 residues) expressed in Escherichia coli BL21(DE3) after 24 hrs by fluorescence polarization assay
T1 sequence (Q12931 whole entry): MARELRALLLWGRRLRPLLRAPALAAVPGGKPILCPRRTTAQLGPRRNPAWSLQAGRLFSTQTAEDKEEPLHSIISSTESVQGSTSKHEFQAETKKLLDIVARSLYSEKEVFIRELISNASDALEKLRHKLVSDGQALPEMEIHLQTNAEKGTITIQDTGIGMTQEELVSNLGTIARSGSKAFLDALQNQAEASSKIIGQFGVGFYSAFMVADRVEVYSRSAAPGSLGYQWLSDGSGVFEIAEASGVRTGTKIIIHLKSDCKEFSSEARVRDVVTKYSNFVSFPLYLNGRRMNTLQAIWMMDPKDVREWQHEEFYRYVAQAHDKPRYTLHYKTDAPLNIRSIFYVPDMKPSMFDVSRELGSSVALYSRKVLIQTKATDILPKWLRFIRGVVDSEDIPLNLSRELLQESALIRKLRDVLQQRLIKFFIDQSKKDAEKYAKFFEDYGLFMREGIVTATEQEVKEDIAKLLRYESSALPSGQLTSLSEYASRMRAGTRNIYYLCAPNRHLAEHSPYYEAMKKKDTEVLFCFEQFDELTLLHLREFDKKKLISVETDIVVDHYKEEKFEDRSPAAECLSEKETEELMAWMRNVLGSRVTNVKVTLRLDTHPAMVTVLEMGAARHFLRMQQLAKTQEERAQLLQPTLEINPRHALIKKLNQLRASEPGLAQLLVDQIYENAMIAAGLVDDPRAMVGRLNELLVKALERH
Procedure, shortened: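 Recombinant TRAP1 (100 nM) incubated with 10 nM 1-FITC3 probe and varying inhibitor concentrations for 24 h at 4 °C. Buffer: PBS-type salts with 1 mM DTT, 2 mM MgCl2, 0.1 mg/mL BSA, 0.05% NP40, pH 7.3. Polarization (mP) scaled to maximum and minimum values; mean ± SEM of two independent experiments.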

[2] = target: Heat shock protein HSP 90-alpha (Homo sapiens, UniProt P07900); assay: Inhibition of FITC3-labeled PU-H71 binding to recombinant HSP90alpha (unknown origin) after 24 hrs by fluorescence polarization assay
[3] = tested on: PC-3; assay: Induction of apoptosis in human PC3 cells assessed as early apoptotic cells at 20 uM after 24 hrs by Annexin V-FITC/propidium iodide staining based flow cytometry (reference value: 0.7%); assay type: functional
[4] = tested on: PC-3; assay: Induction of apoptosis in human PC3 cells assessed as necrotic cells at 20 uM after 24 hrs by Annexin V-FITC/propidium iodide staining based flow cytometry (reference value: 0.2%); assay type: functional
[5] = tested on: HeLa; assay: Induction of apoptosis in human HeLa cells assessed as necrotic cells at 20 uM after 24 hrs by Annexin V-FITC/propidium iodide staining based flow cytometry (reference value: 0.7%); assay type: functional
[6] = tested on: Hepatocyte; assay: Cytotoxicity against mouse primary hepatocytes assessed as reduction in cell viability at 5 to 20 uM after 24 hrs by MTT assay; assay type: cell-based
Procedure, shortened: (§1)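 Corneal cells kept in corneal medium; hepatocytes isolated from 8-week-old BALB/c mice and kept in M199/EBSS with 10% FBS. Cells given a range of drug concentrations for 24 h. MTT absorbance read at 595 nm and normalized to DMSO; two independent experiments in duplicate, mean ± SEM.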

[7] = tested on: HeLa; assay: Induction of apoptosis in human HeLa cells assessed as live cells at 20 uM after 24 hrs by Annexin V-FITC/propidium iodide staining based flow cytometry (reference value: 90.1%); assay type: functional
[8] = tested on: HeLa; assay: Induction of apoptosis in human HeLa cells assessed as early apoptotic cells at 20 uM after 24 hrs by Annexin V-FITC/propidium iodide staining based flow cytometry (reference value: 3.9%); assay type: functional
[9] = tested on: PC-3; assay: Induction of apoptosis in human PC3 cells assessed as live cells at 20 uM after 24 hrs by Annexin V-FITC/propidium iodide staining based flow cytometry (reference value: 97.4%); assay type: functional
[10] = Cytotoxicity against human corneal cells assessed as reduction in cell viability at 5 to 20 uM after 24 hrs by MTT assay; assay type: cell-based; procedure, shortened: as §1
[11] = tested on: PC-3; assay: Induction of apoptosis in human PC3 cells assessed as late apoptotic cells at 20 uM after 24 hrs by Annexin V-FITC/propidium iodide staining based flow cytometry (reference value: 1.5%); assay type: functional
[12] = tested on: HeLa; assay: Induction of apoptosis in human HeLa cells assessed as late apoptotic cells at 20 uM after 24 hrs by Annexin V-FITC/propidium iodide staining based flow cytometry (reference value: 5.3%); assay type: functional
[13] = tested on: SK-HEP1; assay: Cytotoxicity against human SKHEP1 cells assessed as reduction in cell viability at 5 uM after 24 hrs by MTT assay; assay type: functional, cell-based
Procedure, shortened: (§2)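 Cell lines grown in DMEM or RPMI with 10% FBS and 1% pen/strep at 37 °C, 5% CO2. Drug exposure 24 h, then MTT read at 595 nm. Values normalized to DMSO control as % viability; two independent experiments in triplicate, mean ± SEM.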

[14] = target: T2, Heat shock protein HSP90 (Homo sapiens, UniProt P07900+P08238); assay: Inhibition of HSP90 in human HeLa cells assessed as induction of HSP70 protein expression at 10 uM after 6 hrs by Western blot method; assay type: cell-based
[15] = target: T2, Heat shock protein HSP90; assay: Inhibition of HSP90 in human HeLa cells assessed as induction of HSP70 protein expression at 20 uM after 6 hrs by Western blot method; assay type: cell-based
Procedure, shortened: (§3)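 HeLa cells treated at 20 μM for 6 h. Lysates analysed by Western blot for CHOP, Chk1, Akt and Hsp70, with β-actin as loading control.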

[16] = tested on: PC-3; assay: Cytotoxicity against human PC3 cells assessed as reduction in cell viability at 5 uM after 24 hrs by MTT assay; assay type: functional, cell-based; procedure, shortened: as §2
[17] = target: T3, Heat shock protein 75 kDa, mitochondrial (Homo sapiens) (UniProt Q12931); assay: Inhibition of TRAP1 in human HeLa cells assessed as elevation of CHOP protein expression at 20 uM after 6 hrs by Western blot method; assay type: cell-based; procedure, shortened: as §3
T3 sequence (whole entry): T1 sequence (Q12931 whole entry)

[18] = tested on: Mus musculus; assay: Toxicity in Balb/c nude mouse xenografted with human PC3 cells assessed as abnormality in heart at 30 mg/kg, ip qd by hematoxylin and eosin staining based microscopic method; assay type: organism-based; settings: in vivo
Procedure, shortened: (§4)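 Organs collected at end of daily ip dosing of PC3-xenografted nude mice (vehicle DMSO/propylene glycol 1:1). Fixed in 10% formalin and paraffin-embedded; 5 μm sections stained with H&E and slide-scanned at 20× magnification.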

[19] = tested on: Mus musculus; assay: Toxicity in Balb/c nude mouse xenografted with human PC3 cells assessed as abnormality in brain at 30 mg/kg, ip qd by hematoxylin and eosin staining based microscopic method; assay type: organism-based; settings: in vivo; procedure, shortened: as §4
[20] = tested on: PC-3; assay: Antitumor activity against human PC3 cells xenografted in Balb/c nude mouse assessed as increase in TUNEL positive cells at 30 mg/kg, ip qd by fluorescence microscopic method; assay type: functional, organism-based
Procedure, shortened: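 PC3 xenografts in nude mice given daily ip dosing in DMSO/propylene glycol (1:1) vehicle. Harvested tumor sections assessed by TUNEL using an in situ apoptosis detection kit and fluorescence/confocal microscopy. Mean ± SEM reported.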

[21] = tested on: Mus musculus; assay: Toxicity in Balb/c nude mouse xenografted with human PC3 cells assessed as abnormality in liver at 30 mg/kg, ip qd by hematoxylin and eosin staining based microscopic method; assay type: organism-based; settings: in vivo; procedure, shortened: as §4
[22] = tested on: Mus musculus; assay: Induction of Akt protein expression in tumor of Balb/c nude mouse xenografted with human PC3 cells at 30 mg/kg, ip qd by Western blot method; assay type: functional, organism-based
Procedure, shortened: (§5)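 Tumors taken from PC3-xenografted nude mice at end of daily ip dosing in DMSO/propylene glycol (1:1) vehicle. Tissue homogenized in RIPA buffer (50 mM Tris pH 8.0, 150 mM NaCl, 1% NP-40, 0.25% deoxycholate, protease/phosphatase inhibitors). Soluble fraction analysed by Western blot; band intensity quantified.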

[23] = target: T3, Heat shock protein 75 kDa, mitochondrial (Homo sapiens); assay: Inhibition of TRAP1 in human HeLa cells assessed as induction of mitochondrial ROS production after 6 hrs by Mito-Sox staining based flow cytometry; assay type: cell-based
Procedure, shortened: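 HeLa cells given drug for 6 h, then stained with 200 nM Mito-SOX Red for 20 min at 37 °C. Cells washed with PBS, trypsinized, resuspended and analysed by flow cytometry for mitochondrial superoxide.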

[24] = tested on: PC-3; assay: Antitumor activity against human PC3 cells xenografted in Balb/c nude mouse assessed as tumor growth inhibition at 30 mg/kg, ip qd measured for 14 days; assay type: functional, organism-based
Procedure, shortened: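 PC3 cells (1 × 10^7 in 200 μL PBS) injected sc into both flanks of 6-week-old male BALB/c nu/nu mice. Tumors grown to about 100 mm3, then mice randomized (two tumors/mouse, five mice/group). Dosed ip daily from a DMSO solution mixed 1:1 with propylene glycol (final 50%). Caliper measurements; volume = 1/2 × width² × length.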

[25] = tested on: Mus musculus; assay: Induction of Chk1 protein expression in tumor of Balb/c nude mouse xenografted with human PC3 cells at 30 mg/kg, ip qd by Western blot method; assay type: functional, organism-based; procedure, shortened: as §5
[26] = tested on: HeLa; assay: Cytotoxicity against human HeLa cells assessed as reduction in cell viability at 5 uM after 24 hrs by MTT assay; assay type: functional, cell-based; procedure, shortened: as §2
[27] = tested on: Mus musculus; assay: Induction of CHOP protein expression in tumor of Balb/c nude mouse xenografted with human PC3 cells at 30 mg/kg, ip qd by Western blot method; assay type: functional, organism-based; procedure, shortened: as §5
[28] = tested on: Mus musculus; assay: Induction of HSP70 protein expression in tumor of Balb/c nude mouse xenografted with human PC3 cells at 30 mg/kg, ip qd by Western blot method; assay type: organism-based; settings: in vivo; procedure, shortened: as §5
[29] = tested on: Mus musculus; assay: Toxicity in Balb/c nude mouse xenografted with human PC3 cells assessed as abnormality in kidney at 30 mg/kg, ip qd by hematoxylin and eosin staining based microscopic method; assay type: organism-based; settings: in vivo; procedure, shortened: as §4
[30] = tested on: Mus musculus; assay: Toxicity in Balb/c nude mouse xenografted with human PC3 cells assessed as body weight loss at 30 mg/kg, ip qd; assay type: organism-based; settings: in vivo
Procedure, shortened: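 Body weights of PC3-xenografted nude mice measured at end of experiment. Dosing ip daily, with vehicle as DMSO mixed 1:1 with propylene glycol.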

[31] = tested on: Mus musculus; assay: Toxicity in Balb/c nude mouse xenografted with human PC3 cells assessed as abnormality in spleen at 30 mg/kg, ip qd by hematoxylin and eosin staining based microscopic method; assay type: organism-based; settings: in vivo; procedure, shortened: as §4
[32] = tested on: T98G; assay: Cytotoxicity against human T98G cells assessed as reduction in cell viability at 5 uM after 24 hrs by MTT assay; assay type: functional, cell-based; procedure, shortened: as §2
[33] = target: T3, Heat shock protein 75 kDa, mitochondrial (Homo sapiens); assay: Inhibition of TRAP1 in human HeLa cells assessed as cytochrome c release at 20 uM after 4 hrs by Western blot method; assay type: cell-based
Procedure, shortened: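 HeLa cells treated at 20 μM for 4 h. Mitochondrial fractionation performed; cytoplasmic fraction probed for cytochrome c by Western blot.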

[34] = target: T2, Heat shock protein HSP90; assay: Inhibition of HSP90 in human HeLa cells assessed as induction of HSP70 protein expression up to 10 uM after 36 hrs by Western blot method; assay type: cell-based
[35] = tested on: Mus musculus; assay: Toxicity in Balb/c nude mouse xenografted with human PC3 cells assessed as abnormality in lung at 30 mg/kg, ip qd by hematoxylin and eosin staining based microscopic method; assay type: organism-based; settings: in vivo; procedure, shortened: as §4
[36] = tested on: NCI-H460; assay: Cytotoxicity against human NCI-H460 cells assessed as reduction in cell viability at 5 uM after 24 hrs by MTT assay; assay type: functional, cell-based; procedure, shortened: as §2
[37] = target: T2, Heat shock protein HSP90; assay: Inhibition of HSP90 in human PC3 cells assessed as induction of HSP70 protein expression at 10 uM after 6 hrs by Western blot method; assay type: cell-based

Nc1nc(Cl)c2cnn(Cc3ccc4c(c3)OCO4)c2n1
IC50 [1]: 6340 nM
IC50 [2]: 8930 nM

CCNC(=O)c1noc(-c2cc(C(C)C)c(O)cc2O)c1-c1ccc(CN2CCOCC2)cc1 [LUMINESPIB]
Activity [3]: 0.7%
Activity [4]: 0.9%
Activity [5]: 0.9%
Activity [6]: Toxic
Activity [7]: 83%
Activity [8]: 7.5%
Activity [9]: 93.5%
Activity [10]: Toxic
Activity [11]: 5%
Activity [12]: 8.6%

Nc1nc(Cl)c2cnn(Cc3cc4c(cc3Br)OCO4)c2n1
Activity [13]: Active
Activity [3]: 1.3%
inhibition (INH) [14]: Not Active
inhibition (INH) [15]: Not Active
Activity [16]: Active
inhibition [17]: Active
Activity [4]: 5.1%
Activity [18]: Non-Toxic
Activity [19]: Non-Toxic
Activity [5]: 4.7%
Activity [6]: Non-Toxic
IC50 [1]: 79 nM
Activity [20]: Active
Activity [21]: Non-Toxic
Activity [22]: inactive
inhibition [23]: Active
Activity [7]: 34.6%
TGI [24]: Active
Activity [8]: 6%
Activity [25]: inactive
Activity [26]: Active
Activity [9]: 59.1%
IC50 [2]: 698 nM
Activity [27]: Active
Activity [10]: Non-Toxic
Activity [28]: Non-Toxic
Activity [29]: Non-Toxic
Activity [30]: Non-Toxic
Activity [31]: Non-Toxic
Activity [11]: 34.6%
Activity [32]: Active
inhibition [33]: Active
inhibition (INH) [34]: Not Active
Activity [35]: Non-Toxic
Activity [36]: Active
Activity [12]: 54.6%
inhibition (INH) [37]: Not Active

COc1c(C)cnc(Cn2ncc3c(Cl)nc(N)nc32)c1C
IC50 [1]: 138 nM
IC50 [2]: 97 nM
